Results as given in ChEMBL document CHEMBL5137075, “Discovery of a First-in-Class Degrader for Nuclear Receptor Binding SET Domain Protein 2 (NSD2) and Ikaros/Aiolos” (J Med Chem, 2022).
One block for each compound: values may come before it. The source made the active and inactive calls. The rule behind the calls is not given here.

Tests used:
[1] = molecular target: T1, Histone-lysine N-methyltransferase NSD2 (Homo sapiens, UniProt O96028); experiment: Binding affinity to N-terminal GST-tagged human NSD2 PWWP1 domain (208 to 369 residues) expressed in Escherichia coli […] (DE3) cells assessed as dissociation constant by isothermal titration calorimetry assay
T1 sequence (O96028 whole entry): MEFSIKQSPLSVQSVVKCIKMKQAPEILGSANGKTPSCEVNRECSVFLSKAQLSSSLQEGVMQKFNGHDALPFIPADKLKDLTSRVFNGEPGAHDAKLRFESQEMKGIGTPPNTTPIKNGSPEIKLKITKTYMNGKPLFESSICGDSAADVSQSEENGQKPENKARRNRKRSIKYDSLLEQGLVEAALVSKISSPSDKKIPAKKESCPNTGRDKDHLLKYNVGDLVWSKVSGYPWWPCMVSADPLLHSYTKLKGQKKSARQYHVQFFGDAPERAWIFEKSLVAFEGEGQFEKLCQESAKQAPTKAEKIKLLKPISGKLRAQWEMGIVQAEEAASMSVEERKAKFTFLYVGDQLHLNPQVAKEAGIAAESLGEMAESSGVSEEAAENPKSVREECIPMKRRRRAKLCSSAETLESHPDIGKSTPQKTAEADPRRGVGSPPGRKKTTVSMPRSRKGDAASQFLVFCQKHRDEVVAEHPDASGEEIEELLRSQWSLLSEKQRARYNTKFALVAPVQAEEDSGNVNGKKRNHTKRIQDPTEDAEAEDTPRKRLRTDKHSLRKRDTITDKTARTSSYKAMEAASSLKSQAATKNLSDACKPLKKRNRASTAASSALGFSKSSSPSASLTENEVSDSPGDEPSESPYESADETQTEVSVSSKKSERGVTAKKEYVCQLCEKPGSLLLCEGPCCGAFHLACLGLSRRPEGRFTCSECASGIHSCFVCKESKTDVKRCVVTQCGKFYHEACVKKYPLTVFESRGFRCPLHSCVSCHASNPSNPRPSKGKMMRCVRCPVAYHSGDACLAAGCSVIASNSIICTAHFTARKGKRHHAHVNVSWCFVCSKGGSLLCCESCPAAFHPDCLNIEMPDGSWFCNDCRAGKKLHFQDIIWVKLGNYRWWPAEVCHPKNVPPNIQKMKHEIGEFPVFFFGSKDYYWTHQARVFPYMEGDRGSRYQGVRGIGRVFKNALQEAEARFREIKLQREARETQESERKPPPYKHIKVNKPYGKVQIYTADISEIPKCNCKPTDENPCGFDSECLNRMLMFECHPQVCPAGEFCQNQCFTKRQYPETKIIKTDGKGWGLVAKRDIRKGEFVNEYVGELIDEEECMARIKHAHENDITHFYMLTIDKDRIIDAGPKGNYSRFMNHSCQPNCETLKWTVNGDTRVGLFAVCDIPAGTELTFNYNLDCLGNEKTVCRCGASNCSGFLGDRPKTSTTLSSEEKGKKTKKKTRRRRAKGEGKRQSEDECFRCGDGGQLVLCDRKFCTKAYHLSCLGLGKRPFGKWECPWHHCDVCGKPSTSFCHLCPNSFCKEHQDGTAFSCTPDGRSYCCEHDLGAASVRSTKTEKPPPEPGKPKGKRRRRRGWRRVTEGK

[2] = molecular target: von Hippel-Lindau disease tumor suppressor/Histone-lysine N-methyltransferase NSD2 (Homo sapiens) (UniProt O96028+P40337); experiment: Protac activity at VHL E3 ligase/ NSD2 PWWP1 domain (208 to 369 residues) in HEK293FT cells assessed as induction of NSD2 degradation at 2.5 to 10 uM incubated for 48 hrs by Western blot analysis; assay type: cell-based; details: dose 2.5-10 µM
In short: (§1)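 293FT cells (DMEM, 10% FBS) were treated with DMSO or compound at the indicated concentrations for 48 h. NSD2 was detected by Western blot of NP-40 lysates with GAPDH as loading control. Blots are representative of at least two independent experiments.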

[3] = molecular target: T2, Protein cereblon/Zinc finger protein Aiolos (Homo sapiens) (UniProt Q96SW2+Q9UKT9); experiment: Protac activity at CRBN/IKZF3 in human KMS-11 cells assessed as induction of IKZF3 degradation at 2.5 uM incubated for 72 hrs by Western blot analysis; assay type: cell-based
In short: (§2)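 KMS11 or H929 myeloma cells were treated with DMSO or 2.5 μM for 72 h. IKZF1 and IKZF3 were measured by Western blot with GAPDH as loading control, representative of two independent experiments.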

[4] = molecular target: T2, Protein cereblon/Zinc finger protein Aiolos (Homo sapiens); experiment: Protac activity at CRBN/IKZF3 in human NCI-H929 cells assessed as induction of IKZF3 degradation at 2.5 uM incubated for 72 hrs by Western blot analysis; assay type: cell-based; in short: as §2
[5] = molecular target: T3, Cereblon/Ikaros (Homo sapiens) (UniProt Q96SW2+Q13422); experiment: Protac activity at CRBN/IKZF1 in human NCI-H929 cells assessed as induction of IKZF1 degradation at 2.5 uM incubated for 72 hrs by Western blot analysis; assay type: cell-based; in short: as §2
[6] = molecular target: T3, Cereblon/Ikaros (Homo sapiens); experiment: Protac activity at CRBN/IKZF1 in human KMS-11 cells assessed as induction of IKZF1 degradation at 2.5 uM incubated for 72 hrs by Western blot analysis; assay type: cell-based; in short: as §2
[7] = molecular target: T2, Protein cereblon/Zinc finger protein Aiolos (Homo sapiens); experiment: Protac activity at CRBN/IKZF3 in wild type HEK293FT cells assessed as induction of IKZF3 degradation at 0.5 to 10 uM incubated for 48 hrs by Western blot analysis; assay type: cell-based; details: dose 0.5-10 µM
In short: (§3)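 Wild-type 293FT cells, alongside a CRISPR-Cas9 CRBN-knockout 293FT line, were treated across a concentration range for 48 h. NSD2, IKZF3 and CRBN were immunoblotted with GAPDH as loading control, representative of at least two independent experiments.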

[8] = molecular target: T4, Protein cereblon/Histone-lysine N-methyltransferase NSD2 (Homo sapiens, UniProt O96028+Q96SW2); experiment: Protac activity at CRBN/NSD2 PWWP1 domain (208 to 369 residues) in wild type HEK293FT cells assessed as induction of NSD2 degradation at 0.5 to 10 uM incubated for 48 hrs by Western blot analysis; assay type: cell-based; details: dose 0.5-10 µM; in short: as §3
[9] = molecular target: T4, Protein cereblon/Histone-lysine N-methyltransferase NSD2; experiment: Protac activity at CRBN E3 ligase/ NSD2 PWWP1 domain (208 to 369 residues) in HEK293FT cells assessed as induction of NSD2 degradation by measuring maximal efficacy at 0.5 to 10 uM incubated for 48 hrs by Western blot analysis relative to control; assay type: cell-based; details: dose 0.5-10 µM
In short: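 293FT cells were exposed to 0.5–10 μM for 48 h. NSD2 was immunoblotted with GAPDH as loading control and band intensity quantified by densitometry to derive DC50 and Dmax. Results are mean ± SD of two independent experiments.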

[10] = molecular target: T4, Protein cereblon/Histone-lysine N-methyltransferase NSD2; experiment: Protac activity at CRBN E3 ligase/ NSD2 PWWP1 domain (208 to 369 residues) in HEK293FT cells assessed as induction of NSD2 degradation 5 uM by Western blot analysis; assay type: cell-based; details: time 0-72 hrs, TDE = time-dependent effect
In short: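 293FT cells were treated at 5 μM for 0, 12, 24, 36, 48 or 72 h. Lysates were made in 50 mM Tris-HCl pH 8.0, 150 mM NaCl, 1% NP-40, and NSD2 was immunoblotted with GAPDH as loading control.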

[11] = molecular target: T4, Protein cereblon/Histone-lysine N-methyltransferase NSD2; experiment: Protac activity at CRBN E3 ligase/ NSD2 PWWP1 domain (208 to 369 residues) in HEK293FT cells assessed as induction of NSD2 degradation incubated for 48 hrs by Western blot analysis; assay type: cell-based; in short: as §1
KMS-11 = experiment: Antiproliferative activity against human KMS-11 cells assessed as inhibition of cell growth at 2.5 uM incubated for 8 days by automated TC10 cell counter based analysis; assay type: functional; details: time 8.0 day
In short: (§4)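 KMS11 or H929 cells (RPMI 1640, 10% FBS) seeded at 0.5 million per well in triplicate, treated with 2.5 μM or DMSO for 8 days. Compound-containing medium replaced every 2 days; cells diluted periodically to stay below 1 × 10^6/mL. Viability given relative to DMSO control as mean ± SD (n = 3).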

[12] = Toxicity in Swiss albino mouse assessed as clinical signs of toxicity at 50 mg/kg, ip administered for 8 hrs; assay type: organism-based; details: in vivo
In short: (§5)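 Three male Swiss albino mice received a single 50 mg/kg intraperitoneal dose as a solution in 5% NMP/45% propylene glycol/50% PEG-400 (v/v). Blood was drawn at 0.5, 2 and 8 h and plasma stored at −70 °C. Plasma levels were measured by LC–MS/MS (LLOQ 5.14 ng/mL), reported as mean ± SD of three mice; mice were watched for clinical signs.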

[13] = molecular target: T4, Protein cereblon/Histone-lysine N-methyltransferase NSD2; experiment: Protac activity at CRBN E3 ligase/ NSD2 PWWP1 domain (208 to 369 residues) in HEK293FT cells assessed as induction of NSD2 degradation at 2.5 to 10 uM incubated for 48 hrs by Western blot analysis; assay type: cell-based; details: dose 2.5-10 µM; in short: as §1
[14] = Cmax in Swiss albino mouse at 50 mg/kg, ip by LC-MS/MS analysis; assay type: ADME, organism-based; set-up: dose 50 mg/kg, route ip; details: in vivo; in short: as §5
[15] = Tmax in Swiss albino mouse at 50 mg/kg, ip by LC-MS/MS analysis; assay type: ADME, organism-based; details: in vivo; in short: as §5
NCI-H929 = experiment: Antiproliferative activity against human NCI-H929 cells assessed as inhibition of cell growth at 2.5 uM incubated for 8 days by automated TC10 cell counter based analysis; assay type: functional; details: time 8.0 day; in short: as §4
[16] = Drug concentration in Swiss albino mouse plasma at 50 mg/kg, ip measured after 8 hrs by LC-MS/MS analysis; assay type: ADME, organism-based; in short: as §5

SMILES: CN1C(=O)CCC(N2C(=O)c3cccc(NCC(=O)NCCCOc4ccc(NC(=O)c5ccc(CN(C(=O)c6ccc7c(c6)OCC(=O)N7)C6CC6)cc5)nc4)c3C2=O)C1=O (stereo not drawn)
Kd [1]: 900 nM

Activity [2]: Active
SMILES: Cc1ncsc1-c1ccc(CNC(=O)[C@@H]2C[C@@H](O)CN2C(=O)[C@@H](NC(=O)CCOCCOCCNC(=O)c2ccc(NC(=O)c3ccc(CN(C(=O)c4ccc5c(c4)OCC(=O)N5)C4CC4)cc3)cc2)C(C)(C)C)cc1

Activity [3]: Active
Activity [4]: Active
Activity [5]: Active
Activity [6]: Active
SMILES: CC(C)N(Cc1ccc(C(=O)Nc2ccc(OCCCNC(=O)CNc3cccc4c3C(=O)N(C3CCC(=O)NC3=O)C4=O)cn2)cc1)C(=O)c1ccc2c(c1)OCC(=O)N2 (stereo not drawn)

Kd [1]: 1100 nM
Activity [7]: Active
Activity [8]: Active
Activity [3]: Active
Emax [9]: > 82%
Activity [10]: Tde
DC50 [11]: 5200 nM
Activity [13]: Active
Cmax [14]: 1350 nM
Activity [4]: Active
Tmax [15]: 30 min
Activity [5]: Active
Activity [6]: Active
concentration at 8 h [16]: 980 nM
SMILES: O=C(CNc1cccc2c1C(=O)N(C1CCC(=O)NC1=O)C2=O)NCCCOc1ccc(NC(=O)c2ccc(CN(C(=O)c3ccc4c(c3)OCC(=O)N4)C3CC3)cc2)nc1 (stereo not drawn)
inhibition (KMS-11): Active
Activity [12]: Non-Toxic
inhibition (NCI-H929): Active
